In brackets after ≈: the same amount, converted by molar mass. Bridge positions count the residues as written; N and C are the ends. Square brackets hold non-standard residues; d marks the D form. Peptide text beside a SMILES is read from it. * marks the point of attachment. Heptanoyl(6-Me) = CC(C)CCCCC(=O)*; Dab = NCC[C@H](N)C(=O)O
What was measured:
[1] = test system: Escherichia coli; assay: Antibacterial activity against Escherichia coli ATCC 25922 after 18 hrs by agar dilution method; assay type: functional; details: ATCC 25922, 18 h
Procedure, shortened: (§1)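 Serial two-fold agar dilution per CLSI; bacteria cultured in Mueller-Hinton broth, inoculum about 10^4 cfu/spot; final concentrations 0.03-128 µg/mL; plates incubated 35 °C for 18 h. MIC = lowest concentration preventing visible growth; representative of at least two independent experiments, a third run when the two disagreed.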

[2] = test system: Escherichia coli; assay: Antibacterial activity against extended-spectrum beta-lactamase producing Escherichia coli isolate 14-11 after 18 hrs by agar dilution method; assay type: functional; details: isolate 14-11, 18 h; procedure, shortened: as §1
[3] = test system: Klebsiella pneumoniae; assay: Antibacterial activity against extended-spectrum beta-lactamase producing Klebsiella pneumoniae 700603 after 18 hrs by agar dilution method; assay type: functional; details: Klebsiella pneumoniae, 700603, 18 h; procedure, shortened: as §1
[4] = test system: Klebsiella pneumoniae; assay: Antibacterial activity against NDM-1 producing Klebsiella pneumoniae ATCC BAA-2146 after 18 hrs by agar dilution method; assay type: functional; details: ATCC BAA-2146, 18 h; procedure, shortened: as §1
[5] = test system: Pseudomonas aeruginosa; assay: Antibacterial activity against Pseudomonas aeruginosa ATCC 27853 after 18 hrs by agar dilution method; assay type: functional; details: ATCC 27853, 18 h; procedure, shortened: as §1
[6] = test system: Acinetobacter baumannii; assay: Antibacterial activity against Acinetobacter baumannii ATCC 19606 after 18 hrs by agar dilution method; assay type: functional; details: ATCC 19606 = CIP 70.34 = JCM 6841, 18 h; procedure, shortened: as §1
[7] = (§2) Cytotoxicity against African green monkey Vero cells after 72 hrs by MTT assay; assay type: cell-based; details: chlorocebus sabaeus, Vero cells
Procedure, shortened: (§3)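 Vero cells seeded at 2x10^3 cells/well, incubated 24 h at 37 °C, 5% CO2, then exposed to compound 72 h; MTT added for 2 h, medium removed, formazan dissolved in DMSO, absorbance read at 570 nm. Viability relative to untreated cells (100%); CC50 as mean ± SD of three independent experiments, each in triplicate.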

[8] = Acute toxicity in iv dosed ICR mouse assessed as survival measured daily for 7 days; assay type: organism-based; details: in vivo
Procedure, shortened: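 ICR mice, 18 to 22 g, 4 weeks old, 10 per group (5 male, 5 female). Four to five intravenous dose groups per compound. Survival recorded daily for 7 days. LD50 (dose per kg body weight lethal to 50%) calculated by the Bliss method. LD50 values compared by one-way ANOVA.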

[9] = test system: Mus musculus; assay: Nephrotoxicity in ICR mouse assessed as tubular dilation at 2.5 mg/kg, iv bid for 7 days measured after 2 hrs post last dose by hematoxylin and eosin staining based assay; assay type: toxicity, organism-based; details: in vivo
Procedure, shortened: (§4)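 ICR mice, 18-22 g, 4 weeks old, n=8 per group (4 male, 4 female); component in saline (0.25 mg/mL, kept at 4 °C) given iv at 2.5 mg/kg twice daily, 8 h apart, for 7 days. Kidneys taken 2 h after last dose, formalin-fixed, paraffin-embedded, sectioned, H&E stained and examined by light microscopy; saline controls included.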

[10] = test system: Mus musculus; assay: Nephrotoxicity in ICR mouse assessed as induction of prominent nuclei at 2.5 mg/kg, iv bid for 7 days measured after 2 hrs post last dose by hematoxylin and eosin staining based assay; assay type: toxicity, organism-based; details: in vivo; procedure, shortened: as §4
[11] = test system: Mus musculus; assay: Nephrotoxicity in ICR mouse assessed as pale tubular casts at 2.5 mg/kg, iv bid for 7 days measured after 2 hrs post last dose by hematoxylin and eosin staining based assay; assay type: toxicity, organism-based; details: in vivo; procedure, shortened: as §4
[12] = test system: Vero; assay: as §2; assay type: cell-based; details: chlorocebus sabaeus, vero, 72 h; procedure, shortened: as §3

Compound	MIC [1]	MIC [2]	MIC [3]	MIC [4]	MIC [5]	MIC [6]	CC50 at 72 h [7]	LD50 at 168 h [8]	Activity [9]	Activity [10]	Activity [11]	CC50 [12]
CC(C)CCCCC(=O)N[C@@H](CCN)C(=O)N[C@H](C(=O)N[C@@H](CCN)C(=O)N[C@H]1CCNC(=O)[C@H]([C@@H](C)O)NC(=O)[C@H](CCN)NC(=O)[C@H](CCN)NC(=O)[C@H](CC(C)C)NC(=O)[C@@H](CC(C)C)NC(=O)[C@H](CCN)NC1=O)[C@@H](C)O [COLISTIN B] ({Heptanoyl(6-Me)}-[Dab]T[Dab][Dab][Dab][dL]L[Dab][Dab]T; lactam 4-C)	0.5 µg/mL (≈ 0.433 µM)	0.5 µg/mL (≈ 0.433 µM)	1 µg/mL (≈ 0.865 µM)	1 µg/mL (≈ 0.865 µM)	2 µg/mL (≈ 1.73 µM)	0.5 µg/mL (≈ 0.433 µM)	244 µg/mL (≈ 211 µM)	11.3 mg/kg	Non-Toxic	Non-Toxic	Non-Toxic	–
CC(C)CCCCC(=O)N[C@@H](CCN)C(=O)N[C@H](C(=O)N[C@@H](CCN)C(=O)N[C@H]1CCNC(=O)[C@H]([C@@H](C)O)NC(=O)[C@H](CCN)NC(=O)[C@H](CCN)NC(=O)[C@H](CC(C)C)NC(=O)[C@@H](Cc2ccccc2)NC(=O)[C@H](CCN)NC1=O)[C@@H](C)O [POLYMYXIN B2] ({Heptanoyl(6-Me)}-[Dab]T[Dab][Dab][Dab][dF]L[Dab][Dab]T; lactam 4-C)	0.5 µg/mL (≈ 0.42 µM)	0.5 µg/mL (≈ 0.42 µM)	1 µg/mL (≈ 0.841 µM)	1 µg/mL (≈ 0.841 µM)	2 µg/mL (≈ 1.68 µM)	0.5 µg/mL (≈ 0.42 µM)	159 µg/mL (≈ 134 µM)	12.6 mg/kg	Toxic	Toxic	Toxic	–
COLISTIN	–	–	–	–	–	–	–	–	–	–	–	95 µg/mL

Source: ChEMBL document CHEMBL4118103, “Synthesis and Bioactivity Investigation of the Individual Components of Cyclic Lipopeptide Antibiotics” (J Med Chem, 2018)
